Screening data from PubChem BioAssay.
Rows were chosen to be rich in hits. Some 1.8% of all compounds tested hit in one or more screens of this group.
HTRA1 inhibitor = inhibitors of human serine peptidase HTRA1. Q92743. recombinant HTRA1, FP-rhodamine activity-based probe, fluorescence polarization. inhibition, % at 5.96 µM. actives 0.5% (n = 340,000). AID 504803; in the data active means inhibition above about 36%
Target sequence (Q92743 whole entry, looked up): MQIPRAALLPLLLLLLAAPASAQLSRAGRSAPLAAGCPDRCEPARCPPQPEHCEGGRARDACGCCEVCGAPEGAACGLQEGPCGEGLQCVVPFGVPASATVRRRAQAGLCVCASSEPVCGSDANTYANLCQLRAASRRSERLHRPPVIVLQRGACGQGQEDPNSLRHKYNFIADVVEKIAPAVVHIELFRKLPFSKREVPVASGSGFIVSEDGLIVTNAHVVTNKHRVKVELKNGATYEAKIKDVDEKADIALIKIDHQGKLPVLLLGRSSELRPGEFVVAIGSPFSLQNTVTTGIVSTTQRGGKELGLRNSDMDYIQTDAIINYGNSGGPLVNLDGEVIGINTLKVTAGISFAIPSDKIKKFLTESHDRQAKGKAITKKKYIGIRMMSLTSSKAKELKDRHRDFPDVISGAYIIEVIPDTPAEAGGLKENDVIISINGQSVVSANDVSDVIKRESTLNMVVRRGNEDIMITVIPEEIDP
SIAE inh = blocks human sialic acid acetylesterase; inhibition, % at 9.66 µM; actives 0.69% (n = 370,000); Q9HAT2; SIAE FP-Rh probe binding, fluorescence polarization;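 active means inhibition above a cutoff: mean of compounds within the control limits plus 3 SD of those, cut at about 17% in these data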
Tn7 DDE FP = inhibitors of Tn7 peptide binding to human fibrin DD(E) | P02675 | FP displacement of FITC-Tn7 peptide from fibrin DD(E); 0% = median of compound wells per plate | inhibition, % at 8.3 µM | actives 0.13% (n = 370,000) | AID 720508;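 active means inhibition above the mean of compounds falling within the control limits plus 3 SD of them, cut at about 14% in these data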
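Assay system: human fibrin DD(E). Input: DD(E) 2 µM final. Medium: Tris buffer with calcium and detergent, pH 7.8. Compound dosing: single point at 8.3 µM. Timing: 10 min plus 3 h, room temperature. Technique: fluorescence polarization of the labelled Tn7 tracer. Read-out: percent inhibition. Replicates: singlicate testing.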
DDE Tn6 FP inh = inhibitors of Tn6 peptide binding to human fibrin DD(E). actives 0.21% (n = 370,000). inhibition, % at 8.3 µM. Fibrin DD(E) TRITC-Tn6 fluorescence polarization displacement. P02675;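 active means inhibition above a per-campaign cutoff: mean of compounds within control limits plus 3 SD, cut at about 15% in these data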
TCR-CD3 inh = inhibitors of human TCR-CD3 interaction | actives 0.37% (n = 360,000) | TAMRA-labeled TCR probe fluorescence, biochemical | inhibition, % at 9.4 µM; in the data active means inhibition above about 19%;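 further: recombinant mutant TCR 2C K166C tagged with TAMRA read by polarization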
ABHD4 inh = ABHD4 (mouse) inhibition, primary FP screen | Q8VD66 | inhibition, % at 8.92 µM | AID 720543 | purified mABHD4, FP-Rh probe fluorescence polarization | actives 0.54% (n = 370,000);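 active means inhibition exceeding the mean over every tested compound plus 3 SD, cut at about 30% in these data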
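Test system: mouse ABHD4 enzyme, wild type. Reagent: FP-Rh fluorescent activity-based probe, added after compound pre-incubation. Timing: pre-incubation 45 min, probe exposure 60 min, at 25 °C. Technique: FP readout, ex 525 nm / em 598 nm. Benchmarks: high control S159A mutant with DMSO, low control median of compound wells.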
SIAE inh conf = human SIAE inhibition, confirmation. shares compounds with SIAE inh. SIAE FP-Rh activity-based probe, fluorescence polarization. inhibition, % at 9.66 µM. actives 13% (n = 2,300). AID 1117263;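 active means mean inhibition of the replicates above the hit cutoff set in the primary screen, cut at about 17% in these data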;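 further: inhibitors lower polarization as more probe stays unbound to SIAE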
Of the large screens only hits and unclear results are named; the others gave an inactive call (follow-up assays come after a bar, where shown).

COc1ccc(NC(=O)Cc2ccsc2)c(OC)c1	SIAE inh 18 | SIAE inh conf inactive
CC(C)c1ccc(NC(=O)COC(=O)CC2CCCC2)cc1	SIAE inh 20.0 | SIAE inh conf inactive
CCn1c(/C=C/c2ccc(O)cc2)nc2ccccc2c1=O	none
O=[N+]([O-])c1ccc(NN=C2CC3CCC2C3)c([N+](=O)[O-])c1 (stereo not drawn)	none (no result: HTRA1 inhibitor)
CCOC(=O)C1=NOC(C(=O)Nc2cc(C)cc(C)c2)(C(=O)C2CC2)C1 (stereo not drawn)	none (no result: HTRA1 inhibitor, TCR-CD3 inh)
CCc1ccc(-c2nc(SCC(=O)N(C)C3CCS(=O)(=O)C3)n[nH]2)cc1 (stereo not drawn)	none
CCCCN1CC(COCc2ccccc2)Oc2cccc(Sc3ccc(OC)c(OC)c3)c2S1(=O)=O (stereo not drawn)	none (no result: HTRA1 inhibitor)
COc1cc(C(=O)Nc2ccc(N3CCN(C(=O)c4ccc(C)cc4)CC3)cc2)cc(OC)c1OC	SIAE inh 21 | SIAE inh conf inactive
CCCNC(=O)C(Cc1ccc(C(F)(F)F)cc1)NC(=O)c1ccc(C#N)cc1 (stereo not drawn)	none
CCn1c(CCl)nc2cc(S(=O)(=O)N3CCOCC3)ccc21	SIAE inh 17.8 (no result: HTRA1 inhibitor) | SIAE inh conf inactive
C=CCn1cccc(C(=O)Nc2ccc(Cl)cc2)c1=O	none
CCNC(=O)NC(=O)C(C)Sc1nnc(COc2ccccc2Cl)o1 (stereo not drawn)	SIAE inh 28.7 | SIAE inh conf inactive
Cc1cc(C(=O)NNC(=O)COc2ccccc2Cl)n[nH]1	none
COc1ccc(NC(=O)Nc2cccs2)cc1OC	SIAE inh 18 | SIAE inh conf inactive
CC(C)NCC(=O)NC12CC3CC(CC(C3)C1)C2	SIAE inh 21 | SIAE inh conf inactive
O=C(NCc1cccs1)c1csc([C@@H]2C[C@H](O)[C@@H](CO)O2)n1	none (no result: HTRA1 inhibitor)
Clc1cccc(Cc2c(-c3ccco3)nc3ccc(Cl)cn23)c1	none (no result: HTRA1 inhibitor)
CCCCOCCCNC(=O)C[C@H]1C[C@@]2(C(=O)OC)C(=C[C@H](C(C)(C)C)O[C@@H]2C)N(Cc2cccc3ccccc23)C1=O	none (no result: HTRA1 inhibitor, TCR-CD3 inh)
CC(C)CC(=O)NC(=S)NNC(=O)c1ccc([N+](=O)[O-])cc1	SIAE inh 30.8 | SIAE inh conf inactive
CCOC(=O)[C@@H]1c2[nH]c3ccccc3c2C[C@@]2(C(=O)OC)C=CCN12	none (no result: HTRA1 inhibitor, TCR-CD3 inh)
NC(Cc1ccc(C(F)(F)F)cc1)c1csc(NC(=O)Nc2ccccc2Cc2ccccc2)n1 (stereo not drawn)	SIAE inh 17 (no result: HTRA1 inhibitor) | SIAE inh conf 23
CC(=O)C1=C(O)C(=O)N(c2ccc(S(N)(=O)=O)cc2)C1c1cccc([N+](=O)[O-])c1 (stereo not drawn)	none
CCOc1ccc(CCNC(=O)Cc2ccc(NC(=O)C3=C(C)OCCS3)cc2)cc1	SIAE inh 19 | SIAE inh conf inactive
O=C1c2ccccc2C2=Nc3ccccc3SC(c3cccc(F)c3)C12 (stereo not drawn)	SIAE inh 18 | SIAE inh conf inactive
COc1ccc(C/C(C)=N/NC(=O)c2cccnc2)cc1	SIAE inh 18.4 | SIAE inh conf inactive
O=C(COc1ccc(Cl)cc1Cl)N1CCCCCC1	SIAE inh 17.9 | SIAE inh conf inactive
O=C(CC(c1ccccc1)c1ccccc1)NCc1cccnc1	none
CC(=O)N(Cc1ccccc1)Cc1nc2sc(C)c(C)c2c(=O)[nH]1	none
Cc1ccc(C(=O)N/N=C/c2ccc([N+](=O)[O-])s2)cc1	none
CCOC(=O)N1CCN(C(=O)C[C@H]2C[C@@]3(C(=O)OC)C(=C[C@H](C(C)(C)C)O[C@@H]3C)N(CCc3ccc(OC)c(OC)c3)C2=O)CC1	none (no result: HTRA1 inhibitor, TCR-CD3 inh)
Cc1nn(C)c(Cl)c1CN1CCC(CO)(CCOc2ccccc2)CC1	SIAE inh 17 | SIAE inh conf inactive
CCN(CCn1cccn1)C(=O)c1cc(COc2c(F)cccc2F)on1	SIAE inh 46 | SIAE inh conf inactive
CCOc1ccc(CN(C)C(=O)c2cc(S(=O)(=O)N3CCCC3)ccc2C)cc1	none
CC(=O)c1ccc(NC(=O)c2ccc(S(=O)(=O)N3CCCC3)cc2)cc1	none
CCCNC(=O)C(Cc1ccc(F)cc1)NC(=O)c1ccc(C#N)cc1 (stereo not drawn)	SIAE inh 19.7 | SIAE inh conf inactive
Nc1ccccc1NC(=O)NC(=O)c1ccccc1	none
CC(C)Cc1nnc(NS(=O)(=O)c2ccc(Cl)cc2)s1	SIAE inh 27 | SIAE inh conf inactive
CC(C)C(=O)NC(=S)Nc1ccc(S(=O)(=O)NC2CCCCC2)cc1	none
O=C(O)C1=C[C@@H](c2csc3ccccc23)C[C@@H](OCc2ccc(CO)cc2)O1	SIAE inh 22.3 | SIAE inh conf inactive
CC(O)(Cc1ccccn1)Cc1ccccn1	none
Cc1ccc(-c2cnc(SCCNC(=O)c3ccco3)[nH]2)cc1	SIAE inh 17.3 | SIAE inh conf inactive
COc1cc(C(=O)Nc2scc(-c3ccc(C)cc3)c2C(=O)O)cc(OC)c1OC	SIAE inh 41 | SIAE inh conf 35
CCOc1ccc(S(=O)(=O)n2cnc(C)c2)cc1	SIAE inh 17 | SIAE inh conf inactive
O=C(O)CCc1nn2c3ccccc3n(CC(=O)O)c2nc1=O	SIAE inh 29.8 | SIAE inh conf inactive
Oc1cc(Nc2cccnc2)cc2cccnc12	none
CC(=NNC(=O)CSc1nnc(-c2ccccc2)n1-c1ccccc1)c1ccc2ccccc2c1	none (no result: HTRA1 inhibitor, TCR-CD3 inh)
COCCCn1c(SC(C)C(=O)Nc2c(C)n(C)n(-c3ccccc3)c2=O)n[nH]c1=O (stereo not drawn)	none
CCOC(=O)Nc1ccc(OC)c([N+](=O)[O-])c1	none
COCCNc1nc(-c2ccc(OC)cc2)c(-c2ccc(OC)cc2)s1	SIAE inh 19 | SIAE inh conf inactive
Cc1ccccc1S(=O)(=O)NC(=O)C1(C)CCN1C(=O)CCc1ccc(Cl)cc1Cl (stereo not drawn)	none (no result: HTRA1 inhibitor)
CN(Cc1cnn(-c2ccc(F)cc2)c1)C(=O)[C@H]1O[C@@H](n2cnc3c(N)ncnc32)[C@H](O)[C@@H]1O	SIAE inh 41.2 (no result: HTRA1 inhibitor) | SIAE inh conf 45.1
CN=c1scc(C)n1/N=C/c1cc(Br)c(O)c(OC)c1	none
O=C(Cn1[nH]c(=O)c2ccccc2c1=O)N1CCN(S(=O)(=O)c2ccc(Cl)cc2)CC1	none
COc1ccccc1N(CC(=O)NCCSCc1ccc(Cl)cc1)S(C)(=O)=O	none
CC1CC(C)(C)CC2(C1)NC(=O)N(CC(=O)N(C)Cc1nc3ccccc3c(=O)[nH]1)C2=O (stereo not drawn)	SIAE inh 19 | SIAE inh conf inactive
CCOC(=O)CN1CC23C=CC(O2)C(C(=O)Nc2cc(OC)ccc2OC)C3C1=O (stereo not drawn)	SIAE inh 17.5 | SIAE inh conf inactive
COc1ccc(-c2nn(-c3ccccc3)cc2/C=N/Nc2ccc3ccccc3n2)cc1OC	SIAE inh 18.6 | SIAE inh conf inactive
